This is one part of a sample in which hits are shown more often than they occur.
LANA-nucl inh: inhibitors of KSHV LANA-nucleosome binding, primary screen, biochemical, fluorescence polarization, FITC-LANA1-23, chicken nucleosomes | FITC-LANA1-23 / chicken nucleosome fluorescence polarization; stronger effect = lower value | z-score (concentration not given with the values) | actives 0.3% (n = 51,000);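 active means both repeat wells score below -2 in polarization z-score versus plate sample wells, excluding overly bright wells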
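Assay system: FITC-LANA peptide and chicken nucleosomes; input: 240 nM purified chicken nucleosomes (480 nM peptide binding sites), final; also added: 50 nM FITC-LANA1-23 probe; medium: TEN-BT buffer, pH 7.5; doses: pin-transferred compound, 100 nL; times: 10–45 min, room temperature; technique: fluorescence polarization; replication: duplicates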
Ab BasE inh: BasE siderophore enzyme inhibitors, primary screen, biochemical, Acinetobacter baumannii ATCC 17978, fluorescence polarization; AID 485350, 2010; actives 0.1% (n = 84,000); purified BasE, fluorescence polarization binding displacement; inhibition, % (test concentration not listed); in the data active means inhibition above about 25%, passing the limit was not always enough;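 further: 0% = negative plate control signal and 100% = positive plate control signal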
The depositor's hits bear a star; . = no result given; ! = not confirmed by another sample.

SMILES	LANA-nucl inh	Ab BasE inh
CCC(=O)Nc1cccc(C2=NN(C(C)=O)C(c3ccc(F)cc3)O2)c1 (stereo not given)	-1.1	0
CC(Cn1nnc2ccccc21)C(=O)O (stereo not given)	.	4
N#CC1=C2SCN(Cc3ccccc3)CN2C(=O)CC1c1cccs1 (stereo not given)	-0.44	-1
CC[C@@]1(O)C[C@H](O[C@H]2C[C@H](N(C)C)[C@H](O[C@H]3C[C@H](O)[C@H](O[C@H]4CCC(=O)[C@H](C)O4)[C@H](C)O3)[C@H](C)O2)c2c(cc3c(c2O)C(=O)c2c(O)cccc2C3=O)[C@H]1C(=O)OC	0.19	.
CCCCNC(=O)CC1NCCNC1=O (stereo not given)	0.3	-1
O=C(Oc1cccc2cccnc12)c1ccccc1	-0.04	2
Cc1ccc(CCNC(=O)c2ccc3nc(-c4ccco4)c(-c4ccco4)nc3c2)cc1	-0.77	0
CCN(C(=O)NC1(C(F)(F)F)Oc2ccc(Cl)cc2O1)C1CCCCC1 (stereo not given)	-0.19	40*
O=C(N/N=C/c1c[nH]c2ccccc12)c1cccc(O)c1	-0.36	21
CC(CNC(=O)c1cc(C2CC2)[nH]n1)c1ccccc1 (stereo not given)	-1.4	-1
Cn1c(-c2oc3nc(-c4ccccc4)cc(-c4ccco4)c3c2N)n[nH]c1=S	-2.3*	3
Cc1cc(=O)n2nc(N(C)CC(=O)NC3CCCc4ccccc43)sc2n1 (stereo not given)	-2.3*	-1
O=C1CCCN1CCCNc1nn2nnnc2c2ccccc12	.	-2
Cc1nc2ccccc2c(=O)n1CC(=O)N(C1CCCCC1)C1CCCCC1	0.33	0
CCOC(=O)c1cnc(SCC(=O)OCN2C(=O)c3ccccc3C2=O)nc1N	.	-1
CN(C)S(=O)(=O)c1ccc(NC(=O)CNCc2ccco2)cc1	-0.068	-3
CC(=O)[C@]1(O)Cc2c(O)c3c(c(O)c2[C@@H](O[C@H]2C[C@H](N)[C@H](O)[C@H](C)O2)C1)C(=O)c1ccccc1C3=O	-10*!	.
CCN(CC)CCCC(C)Nc1c2ccc(Cl)cc2nc2ccc(OC)cc12 (stereo not given)	-2.3*!	51
CCc1nc2ccc(C(=O)NCCc3ccco3)cc2nc1CC	-2.2*	2
CCOC(=O)c1cc(C)n(CC(=O)O)c1C	.	0
COc1ccc(N2CCN(C(=O)c3ccccc3OC)CC2)cc1	-0.53	-3
Cc1cc(C)nc(SCc2nnc(SC/C=C/c3ccccc3)o2)n1	.	-9
N#CCCn1cc(C(=O)CSc2ccccn2)c2ccccc21	.	32*
CN1CC=C2C(C#N)=C(N)C(C#N)(C#N)C(CCc3ccccc3)C2C1 (stereo not given)	-2.9*	22
COc1ccc(C(=O)c2ccccc2)c(O)c1	-0.27	0
SMILES	LANA-nucl inh	Ab BasE inh
CN(CC1COc2ccccc2O1)C(=O)C1(c2ccccc2)CC1 (stereo not given)	.	3
CC(=O)N1CC=C2C(C#N)=C(N)C(C#N)(C#N)C(Cc3ccccc3)C2C1 (stereo not given)	-0.78	0
CN(CC1COc2ccccc2O1)C(=O)NC12CC3CC(CC(C3)C1)C2 (stereo not given)	.	30*
Cc1ccc(C(=O)CSc2nc(C)cc(C)c2C#N)cc1	-1.4	0
CCOC(=O)c1ccc2nsnc2c1	0.36	0
COc1ccc(CCN(C)C2CC(=O)N(c3ccccc3)C2=O)cc1OC (stereo not given)	0.27	1
COc1ccc(N/C(C)=C/C(=O)c2ccccc2)cc1	-0.32	0
COc1ccccc1C1C=C(c2cccnc2)Nc2nc3ccccc3n21 (stereo not given)	-4.8*	29
O=c1c(-c2ccccc2)coc2cc(OCc3ccccc3F)ccc12	.	-4
O=C(Cn1cnnn1)NC1CCCc2ccccc21 (stereo not given)	.	2
O=S1(=O)CCC(N(CC2CCCO2)S(=O)(=O)C2=Cc3ccccc3CC2)C1 (stereo not given)	.	0
O=C(/C=C/c1ccc(O)c(O)c1)O[C@@H]1C[C@](O)(C(=O)O)C[C@@H](O)[C@H]1O	0.071	32*!
Cn1c(=O)c2nc3ccc(N=Cc4c(O)n(Cc5ccccc5)c(=O)[nH]c4=O)cc3nc2n(C)c1=O	-2.3*	18
Cc1ccccc1NC(=O)NC(C)(C)CC(C)(C)C	-0.068	1
CCOC(=O)c1cc(C#N)c(=S)[nH]c1N	.	0
CN1CCN(C(=O)c2ccc3c(c2)S(=O)(=O)c2ccccc2C3=O)CC1	.	1
CC(=O)N1N=C(c2cccc(I)c2)OC1c1ccncc1 (stereo not given)	-0.15	59*
COc1cccc(N2CCN(C(=O)c3nn(C)c4c3COc3ccccc3-4)CC2)c1	-2.3*	3
O=C(CSc1n[nH]c(Cc2ccccc2)n1)NC1CCCCC1	-2.4*	2
CCCC1C2CN(Cc3ccccc3)CC=C2C(C#N)=C(N)C1(C#N)C#N (stereo not given)	-4.6*	23

Screening data as filed in PubChem.
